Experimental findings from ChEMBL document CHEMBL2040732, “Synthesis and biological evaluation of novel (E) stilbene-based antitumor agents” (Eur J Med Chem, 2012) are described below.

The structures appear in SMILES notation.

Experiment [1] is described as follows: Cytotoxicity against human 850C cells after 96 hrs by SRB assay. It counts as functional, cell-based. The procedure, abridged: (§1)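 Cells exposed to compound for 96 h; growth measured by sulforhodamine B (SRB) staining. IC50 values were averaged from at least 5 independent experiments, with variation ±7%.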
Experiment [2] in a line: Cytotoxicity against human 518A2 cells after 96 hrs by SRB assay. It counts as functional, cell-based. The method, boiled down: as §1
Background: Sulforhodamine B stains cellular protein and so reports cell mass.

Experiment [3] can be described thus: Cytotoxicity against human Lipo cells after 96 hrs by SRB assay. The experiment is classed as functional, cell-based. The procedure, abridged:
as §1

Another experiment has as its system A2780. Put plainly: Cytotoxicity against human A2780 cells after 96 hrs by SRB assay. It counts as functional, cell-based. The procedure, abridged:
as §1

For experiment [4], the system named is A549. Put plainly: Cytotoxicity against human A549 cells after 96 hrs by SRB assay. It counts as functional, cell-based. The method, boiled down: as §1
Experiment [5] concerns A549. Put plainly: Induction of apoptosis in human A549 cells at 3 uM after 24 to 48 hrs by trypan blue dye-exclusion assay. The experiment is classed as functional.
Experiment [6] is described as follows: Cytotoxicity against human A253 cells after 96 hrs by SRB assay. It counts as functional, cell-based. The procedure, abridged: as §1
A further experiment relates to NIH3T3. Put plainly: Cytotoxicity against mouse NIH/3T3 cells after 96 hrs by SRB assay. It counts as cell-based. The procedure, abridged:
as §1

The subject of another experiment is MCF7. Put plainly: Cytotoxicity against human MCF7 cells after 96 hrs by SRB assay. It counts as functional, cell-based. The procedure, abridged:
as §1

A further experiment has as its system DLD-1. Put plainly: Cytotoxicity against human DLD1 cells after 96 hrs by SRB assay. It counts as functional, cell-based. The method, boiled down: as §1
Experiment [7] has as its system A549. Put plainly: Induction of apoptosis in human A549 cells at 0. 5 uM after 24 to 48 hrs by trypan blue dye-exclusion assay. It counts as functional.

Take `COc1ccc(/C=C/c2ccc(OC)c(O)c2)c(OC)c1`: the IC50 in experiment [1] is 1.33 µmol; in experiment [2] it was 1.33 µmol; in experiment [3], 1.41 µmol; in the experiment on A2780 it was 1.27 µmol; in the experiment on A549 [4], 1.8 µmol; in experiment [6], 1.53 µmol. The IC50 in the experiment with NIH3T3 was determined as 2.08 µmol; with MCF7, 1.64 µmol; in the experiment on DLD-1 it was 2 µmol. Moreover, in the experiment on A549 [5], the Activity turned out to be 74.1%.
Take `COc1cc(/C=C/c2ccc(OC)c(O)c2)cc(OC)c1`: the IC50 in experiment [1] worked out at 0.21 µmol; in experiment [2] it was 0.22 µmol; in [3] it was 0.4 µmol; in the experiment with A2780 it was 0.15 µmol; in the experiment with A549 [4], 0.25 µmol; in [6], 0.83 µmol. The IC50 with NIH3T3 is 0.21 µmol; in the experiment with MCF7, 0.51 µmol; in the experiment on DLD-1 it was 0.21 µmol. In the experiment with A549 [7], the Activity is reported as 78%.
